In ChEMBL document CHEMBL4177758, “Rational Drug Design of Topically Administered Caspase 1 Inhibitors for the Treatment of Inflammatory Acne” (J Med Chem, 2018):
≈ marks a conversion by molar mass, not a printed value. Calls of active or inactive are those of the source. The rule behind the calls is not given here.

Tests used:
[1] = Solubility of the compound in PG/EtOH solution; format: physicochemical
[2] = Chemical stability in 96% ethanol assessed as parent compound recovery at 23 degC after 3 months; format: physicochemical; details: read-out: Drug recovery
Method in brief: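 Compounds bearing the aspartyl aldehyde warhead are held in 96% ethanol at 23 °C and assayed as percent of parent compound recovered. Readings taken after 4 weeks are projected to 12 weeks with best-fit kinetic-order equations. Tautomers and potential stereoisomers are counted as parent.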

[3] = Aqueous solubility of the compound in pH 7.4 buffered water after 24 hrs; format: physicochemical
Method in brief: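 Semi-thermodynamic protocol: a mixture made from a 10 mM DMSO stock is diluted into pH 7.4 buffered water and stirred 24 h before the concentration is measured.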

[4] = Intrinsic clearance in human epidermal keratinocyte S9 fraction assessed per mg of protein; format: ADME
[5] = Phototoxicity in NHEK assessed as decrease in cell viability after 24 hrs in presence of UV light by neutral red uptake assay; details: human
Method in brief: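 Keratinocyte neutral red uptake assay adapted from the OECD 432 3T3 NRU test. Cells are irradiated with a simulated daily UV dose of 6 J/cm², and viability is read after 24 h exposure to compound.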

[6] = Lipophilicity, log D of the compound at pH 6.5 by chromatographic method; format: physicochemical; details: buffer
Method in brief: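 Chromatographic lipophilicity at pH 6.5, converted to ChromLogD = CHI × 0.0857 − 2.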

[7] = Intrinsic clearance in NHEK cells assessed per 10^6 cells; format: ADME, cell-based; details: human
Caspase-1 [8] = biological target: T1, Caspase-1 (Homo sapiens, UniProt P29466); test: Inhibition of caspase-1 in human THP1 cells assessed as decrease in LPS-induced IL-1beta secretion after overnight incubation by sandwich immunoassay; format: cell-based
T1 sequence (P29466 whole entry): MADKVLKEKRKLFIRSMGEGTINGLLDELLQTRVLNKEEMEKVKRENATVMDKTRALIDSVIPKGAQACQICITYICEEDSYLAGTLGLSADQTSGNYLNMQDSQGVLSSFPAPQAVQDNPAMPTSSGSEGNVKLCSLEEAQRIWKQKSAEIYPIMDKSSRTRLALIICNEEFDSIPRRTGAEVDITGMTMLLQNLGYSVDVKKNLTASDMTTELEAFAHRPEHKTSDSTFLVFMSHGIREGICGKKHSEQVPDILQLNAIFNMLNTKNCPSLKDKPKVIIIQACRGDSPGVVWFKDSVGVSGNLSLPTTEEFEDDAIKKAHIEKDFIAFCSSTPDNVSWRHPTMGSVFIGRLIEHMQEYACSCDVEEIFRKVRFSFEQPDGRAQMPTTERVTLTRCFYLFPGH

Caspase-1 [9] = biological target: T1, Caspase-1; test: Inhibition of human recombinant caspase-1 using AC-WEHD-AMC as substrate at 20 times Km after 20 mins by fluorescence assay
Method in brief: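 Human recombinant caspase-1 in pH 7.4 HEPES buffer (100 mM NaCl, 0.1% CHAPS, 1 mM EDTA, 10% glycerol, 10 mM DTT) with Ac-WEHD-AMC at 200 μM final. Compounds tested at 10 000–0.04 nM in 1% DMSO. Enzyme level is set to convert under 20% of substrate in 20 min at room temperature. Free AMC read at ex 340/em 450 nm; IC50 from a four-parameter logistic fit.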

Caspase-1 [10] = biological target: T1, Caspase-1; test: Inhibition of human recombinant caspase-1 using AC-WEHD-AMC as substrate at Km after 20 mins by fluorescence assay
Caspase-1 (Homo sapiens) [11] = biological target: T2, Caspase-1 (Homo sapiens) (UniProt P29466); test: Pseudoirreversible inhibition of human recombinant caspase-1 using AC-WEHD-AMC as substrate at 10 times IC50 preincubated for 1 hr followed by 100 fold dilution with substrate measured for 2 hrs by fluorescence assay
T2 sequence (whole entry): T1 sequence (P29466 whole entry)
Method in brief: (§1)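 Jump dilution using the caspase-1 assay reagents. A 100X enzyme solution is preincubated 1 h with inhibitor at its IC90 (1% DMSO), then diluted 100-fold into Ac-WEHD-AMC at Km. AMC formation is recorded continuously for 2 h. The progress-curve slope is normalized to the DMSO control: about 90% indicates reversible, about 10% pseudo-irreversible.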

Caspase-1 (Homo sapiens) [12] = biological target: T2, Caspase-1 (Homo sapiens); test: Reversible inhibition of human recombinant caspase-1 using AC-WEHD-AMC as substrate at 10 times IC50 preincubated for 1 hr followed by 100 fold dilution with substrate measured for 2 hrs by fluorescence assay; method in brief: as §1

SMILES	solubility at 24 h [3] [µM]	chromatographic logD [6]	IC50 (Caspase-1 [8]) [nM]	IC50 (Caspase-1 [9]) [nM]	IC50 (Caspase-1 [10]; read-out: pIC50 (converted)) [nM]	further results
CCC(C(=O)N[C@H]1CC(=O)OC1O)n1c(=O)c(NC(=O)c2ncc(Nc3ccc4ccccc4c3)cc2C)cn(C(C)C)c1=O (stereo partly drawn)	2 (≈ 1.23 µg/mL)	4.5	200	–	–	solubility [1]: 49000 µM (≈ 30100 µg/mL); remaining at 2191.5 h [2]: 100%; CL [4]: 2 uL/min/mg protein; Activity [5]: Toxic; CL [7]: 7.7 uL/min/10^6 cells
CC(C(=O)N[C@H]1CC(=O)OC1O)n1c(=O)c(NC(=O)c2ccc(Nc3cnc4ccccc4n3)cc2)cn(C)c1=O (stereo partly drawn)	96 (≈ 53.7 µg/mL)	1.9	48	31.6	–	solubility [1]: 890 µM (≈ 498 µg/mL); IC50 (Caspase-1 [10]; read-out: IC50): 5.6 nM
O=C1C[C@H](NC(=O)[C@@H]2CC[C@@H]3CCCC[C@H](NC(=O)c4nccc5ccccc45)C(=O)N32)C(O)O1 (stereo partly drawn)	–	–	–	–	–	pseudo-irreversible inhibition (qualitative call) (Caspase-1 (Homo sapiens) [11]): Active
CC(C)[C@H](NC(=O)[C@H](Cc1ccc(O)cc1)NC(=O)OCc1ccccc1)C(=O)N[C@@H](C)C(=O)N[C@@H](CC(=O)O)C(=O)CF	–	–	–	–	–	pseudo-irreversible inhibition (qualitative call) (Caspase-1 (Homo sapiens) [11]): Active
CCC(C(=O)N[C@H]1CC(=O)OC(O)C1)n1c(=O)c(NC(=O)c2ccc(Nc3ccc4ccccc4c3)cc2C)cn(C(C)C)c1=O (stereo partly drawn)	42 (≈ 26.4 µg/mL)	3.8	210	–	–	remaining at 2191.5 h [2]: 84%; CL [4]: 2.9 uL/min/mg protein; CL [7]: 13 uL/min/10^6 cells
CC(C)N(NC(=O)c1ccc2ccccc2c1)C(=O)[C@@H]1CCCC[C@H]1C(=O)N[C@H]1CC(=O)OC1O (stereo partly drawn)	–	–	–	–	–	reversible inhibition call (jump dilution) (Caspase-1 (Homo sapiens) [12]): Active
CC(C)n1cc(NC(=O)c2ccc(Nc3ccc4ccccc4c3)cc2)c(=O)n(CC(=O)N[C@H]2CC(=O)OC2O)c1=O (stereo partly drawn)	52 (≈ 29.7 µg/mL)	3.2	140	–	–	solubility [1]: 36000 µM (≈ 20600 µg/mL); remaining at 2191.5 h [2]: 82%; CL [4]: < 0.82 uL/min/mg protein; Activity [5]: Toxic; IC50 (Caspase-1 [10]; read-out: IC50): 21 nM
CC(C)N(NC(=O)c1nccc2ccccc12)C(=O)[C@@H]1CCCC[C@H]1C(=O)N[C@H]1CC(=O)OC1O (stereo partly drawn)	–	–	–	–	–	reversible inhibition call (jump dilution) (Caspase-1 (Homo sapiens) [12]): Active
CC(C)[C@H](NC(=O)c1ccc2ccccc2c1)C(=O)N1C2CCC(O)(CC2)C1C(=O)N[C@H]1CC(=O)OC1O (stereo partly drawn)	–	–	–	100	15.8	–
C[C@@H](C(=O)N[C@H]1CC(=O)OC1O)N1C(=O)C[C@H](NC(=O)c2ccc3ccccc3c2)C1=O (stereo partly drawn)	–	–	–	–	–	pseudo-irreversible inhibition (qualitative call) (Caspase-1 (Homo sapiens) [11]): Active
CCC(C(=O)N[C@H]1CC(=O)OC1O)n1c(=O)c(NC(=O)c2ccc(Nc3ccc4ccccc4c3)cc2C)cn(C(C)C)c1=O (stereo partly drawn)	–	4	76	–	–	remaining at 2191.5 h [2]: 72%
O=C1C[C@H](NC(=O)[C@@H]2C[C@@H]3CN2C(=O)[C@@H](NC(=O)c2ccc4ccccc4c2)CCCCO3)C(O)O1 (stereo partly drawn)	–	–	–	> 10000	5010	–
CC(C)n1cc(NC(=O)c2ccc(Nc3cnc4ccccc4n3)cc2)c(=O)n(CC(=O)N[C@H]2CC(=O)OC2O)c1=O (stereo partly drawn)	8.3 (≈ 4.76 µg/mL)	2.3	53	–	–	solubility [1]: 5200 µM (≈ 2980 µg/mL); IC50 (Caspase-1 [10]; read-out: IC50): 3 nM
CC(C)N(NC(=O)c1ccc2ccccc2c1)C(=O)C1CNC[C@H]1C(=O)N[C@H]1CC(=O)OC1O (stereo partly drawn)	–	–	–	1580 to 10000	251 to 10000	–
CC(C(=O)N[C@H]1CC(=O)OC1O)n1c(=O)c(NC(=O)c2ccc3ccccc3c2)cn(C)c1=O (stereo partly drawn)	–	–	–	7940	501	reversible inhibition call (jump dilution) (Caspase-1 (Homo sapiens) [12]): Active
Cc1cnc(Nc2ccc(C(=O)Nc3cn(C)c(=O)n(C(C)C(=O)N[C@H]4CC(=O)OC4O)c3=O)cc2)cn1 (stereo partly drawn)	–	–	–	–	39.8	–
CC(C)N(NC(=O)c1ccc2ccccc2c1)C(=O)C1CCC[C@H]1C(=O)N[C@H]1CC(=O)OC1O (stereo partly drawn)	–	–	–	1580 to 10000	251 to 10000	–
C[C@@H](C(=O)N[C@H]1CC(=O)OC1O)N1C(=O)CC(NC(=O)c2ccc3ccccc3c2)C1=O (stereo partly drawn)	–	–	–	1260 to 10000	1000 to 10000	–
CC(C)n1cc(NC(=O)c2ccc(Nc3cnc4ccccc4n3)cc2)c(=O)n(C2(C(=O)N[C@H]3CC(=O)OC3O)CC2)c1=O (stereo partly drawn)	87 (≈ 52.2 µg/mL)	2.4	27	–	–	solubility [1]: 25000 µM (≈ 15000 µg/mL); IC50 (Caspase-1 [10]; read-out: IC50): 4.7 nM
CC(C)N(NC(=O)c1ccc2ccccc2c1)C(=O)C1CCCC[C@H]1C(=O)N[C@H]1CC(=O)OC1O (stereo partly drawn)	–	–	–	1580 to 10000	251 to 10000	–
CC(C)[C@H](NC(=O)c1ccc2ccccc2c1)c1ccc(C(=O)N[C@H]2CC(=O)OC2O)cn1 (stereo partly drawn)	–	–	–	> 10000	1260	–
C[C@@H](C(=O)N[C@H]1CC(=O)O[C@@H]1O)N1C(=O)CCC(NC(=O)c2ccc3ccccc3c2)C1=O (stereo partly drawn)	–	–	–	–	–	pseudo-irreversible inhibition (qualitative call) (Caspase-1 (Homo sapiens) [11]): Active
Cc1cc(Nc2ccc3ccccc3c2)ccc1C(=O)Nc1cn(C(C)C)c(=O)n(CC(=O)N[C@H]2CC(=O)OC2O)c1=O (stereo partly drawn)	72 (≈ 42.2 µg/mL)	3.5	66	–	–	solubility [1]: 51000 µM (≈ 29900 µg/mL); remaining at 2191.5 h [2]: 85%; CL [7]: 3.9 uL/min/10^6 cells
CC(C)N(NC(=O)c1cccc(Oc2ccccc2)c1)C(=O)[C@@H]1CCCC[C@H]1C(=O)N[C@H]1CC(=O)OC1O (stereo partly drawn)	–	–	–	–	–	reversible inhibition call (jump dilution) (Caspase-1 (Homo sapiens) [12]): Active
C[C@@H](C(=O)N[C@H]1CC(=O)OC1O)N1C(=O)CCC(NC(=O)c2ccc3ccccc3c2)C1=O (stereo partly drawn)	–	–	–	1260 to 10000	1000 to 10000	–
C[C@@H](C(=O)N[C@H]1CC(=O)OC1O)N1C(=O)NC(NC(=O)c2ccc3ccccc3c2)C1=O (stereo partly drawn)	–	–	–	1260 to 10000	1000 to 10000	–
CC(C)n1cc(NC(=O)c2ccc(Nc3cnc4ccccc4n3)cc2)c(=O)n(C(C)C(=O)N[C@H]2CC(=O)OC2O)c1=O (stereo partly drawn)	86 (≈ 50.5 µg/mL)	2.4	50	–	–	solubility [1]: 11000 µM (≈ 6460 µg/mL); IC50 (Caspase-1 [10]; read-out: IC50): 5.6 nM
CC(C)n1cc(NC(=O)c2ccc(Nc3ccc4ccccc4c3)cc2)c(=O)n(C2(C(=O)N[C@H]3CC(=O)OC3O)CC2)c1=O (stereo partly drawn)	66 (≈ 39.4 µg/mL)	3.5	23	–	–	solubility [1]: 31000 µM (≈ 18500 µg/mL); remaining at 2191.5 h [2]: 99%; CL [4]: < 0.82 uL/min/mg protein; CL [7]: 2.1 uL/min/10^6 cells
